# Test system: Fibroblast
# Test: Multiplex assay against human fibroblast
# Type: toxicity, cell-based
# In short: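 Four dyes were applied at seeding to live cells: Hoechst33342, BioTracker Green Microtubule Cytoskeleton Dye, MitoTracker Red and Annexin V Alexa Fluor 680. Imaging after compound addition used a CQ1 microscope at 37°C and 5% CO2. CellPathfinder machine-learning gating then sorted cells into Hoechst high-intensity objects or normal cells, normal cells into healthy, pyknosed or fragmented nuclei, and pyknosed cells into mitotic or apoptotic, with tubulin, mitochondrial-mass and membrane-permeability phenotypes given as per cents of healthy-nucleus cells.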
# [1] = 12 h, 1 µM, compound concentration 1 uM, replicate 1
# [2] = 12 h, 1 µM, compound concentration 1 uM, replicate 2
# [3] = 12 h, 10 µM, compound concentration 10 uM, replicate 1
# [4] = 12 h, 10 µM, compound concentration 10 uM, replicate 2
# [5] = 24 h, 1 µM, compound concentration 1 uM, replicate 1
# [6] = 24 h, 1 µM, compound concentration 1 uM, replicate 2
# [7] = 24 h, 10 µM, compound concentration 10 uM, replicate 1
# [8] = 24 h, 10 µM, compound concentration 10 uM, replicate 2
# [9] = 48 h, 1 µM, compound concentration 1 uM, replicate 1
# [10] = 48 h, 1 µM, compound concentration 1 uM, replicate 2
# [11] = 48 h, 10 µM, compound concentration 10 uM, replicate 1
# [12] = 48 h, 10 µM, compound concentration 10 uM, replicate 2
compound,measurement,setting,value
CC1=C(C(=O)Nc2cc3cn[nH]c3cc2F)C(c2ccc(C(F)(F)F)cc2)CC(=O)N1 (stereo not drawn),Population Apoptotic (%),[1],78%
same,Population Fragmented Nuclei (%),[1],29%
same,Population Healthy Nuclei (%),[1],41%
same,Population Hoechst High Intensity Objects (%),[1],12%
same,Population Membrane Permeable-Phenotype (%),[1],20%
same,Population Mitochondria Different-Phenotype (%),[1],6%
same,Population Mitotic Cells (%),[1],21%
same,Population Normal (%),[1],87%
same,Population Pyknosed Nuclei (%),[1],29%
same,Population Tubulin-Different-Phenotype (%),[1],31%
same,Total Cell Count,[1],124
same,Population Apoptotic (%),[2],50%
same,Population Fragmented Nuclei (%),[2],2%
same,Population Healthy Nuclei (%),[2],93%
same,Population Hoechst High Intensity Objects (%),[2],10%
same,Population Membrane Permeable-Phenotype (%),[2],4%
same,Population Mitochondria Different-Phenotype (%),[2],9%
same,Population Mitotic Cells (%),[2],50%
same,Population Normal (%),[2],89%
same,Population Pyknosed Nuclei (%),[2],4%
same,Population Tubulin-Different-Phenotype (%),[2],14%
same,Total Cell Count,[2],76
same,Population Apoptotic (%),[3],55%
same,Population Fragmented Nuclei (%),[3],25%
same,Population Healthy Nuclei (%),[3],46%
same,Population Hoechst High Intensity Objects (%),[3],9%
same,Population Membrane Permeable-Phenotype (%),[3],24%
same,Population Mitochondria Different-Phenotype (%),[3],11%
same,Population Mitotic Cells (%),[3],44%
same,Population Normal (%),[3],90%
same,Population Pyknosed Nuclei (%),[3],27%
same,Population Tubulin-Different-Phenotype (%),[3],50%
same,Total Cell Count,[3],144
same,Population Apoptotic (%),[4],50%
same,Population Fragmented Nuclei (%),[4],21%
same,Population Healthy Nuclei (%),[4],70%
same,Population Membrane Permeable-Phenotype (%),[4],5%
same,Population Mitochondria Different-Phenotype (%),[4],12%
same,Population Mitotic Cells (%),[4],50%
same,Population Pyknosed Nuclei (%),[4],7%
same,Population Tubulin-Different-Phenotype (%),[4],25%
same,Total Cell Count,[4],97
same,Population Apoptotic (%),[5],54%
same,Population Fragmented Nuclei (%),[5],20%
same,Population Healthy Nuclei (%),[5],56%
same,Population Hoechst High Intensity Objects (%),[5],18%
same,Population Membrane Permeable-Phenotype (%),[5],35%
same,Population Mitochondria Different-Phenotype (%),[5],1%
same,Population Mitotic Cells (%),[5],45%
same,Population Normal (%),[5],81%
same,Population Pyknosed Nuclei (%),[5],23%
same,Population Tubulin-Different-Phenotype (%),[5],25%
same,Total Cell Count,[5],127
same,Population Apoptotic (%),[6],42%
same,Population Fragmented Nuclei (%),[6],7%
same,Population Healthy Nuclei (%),[6],86%
same,Population Hoechst High Intensity Objects (%),[6],4%
same,Population Membrane Permeable-Phenotype (%),[6],10%
same,Population Mitochondria Different-Phenotype (%),[6],13%
same,Population Mitotic Cells (%),[6],57%
same,Population Normal (%),[6],95%
same,Population Pyknosed Nuclei (%),[6],6%
same,Population Tubulin-Different-Phenotype (%),[6],16%
same,Total Cell Count,[6],93
same,Population Apoptotic (%),[7],40%
same,Population Fragmented Nuclei (%),[7],25%
same,Population Healthy Nuclei (%),[7],54%
same,Population Hoechst High Intensity Objects (%),[7],9%
same,Population Membrane Permeable-Phenotype (%),[7],22%
same,Population Mitochondria Different-Phenotype (%),[7],8%
same,Population Mitotic Cells (%),[7],59%
same,Population Normal (%),[7],90%
same,Population Pyknosed Nuclei (%),[7],19%
same,Population Tubulin-Different-Phenotype (%),[7],40%
same,Total Cell Count,[7],125
same,Population Apoptotic (%),[8],75%
same,Population Fragmented Nuclei (%),[8],23%
same,Population Healthy Nuclei (%),[8],68%
same,Population Hoechst High Intensity Objects (%),[8],6%
same,Population Membrane Permeable-Phenotype (%),[8],4%
same,Population Mitochondria Different-Phenotype (%),[8],14%
same,Population Mitotic Cells (%),[8],25%
same,Population Normal (%),[8],93%
same,Population Pyknosed Nuclei (%),[8],8%
same,Population Tubulin-Different-Phenotype (%),[8],29%
same,Total Cell Count,[8],119
same,Population Apoptotic (%),[9],66%
same,Population Fragmented Nuclei (%),[9],33%
same,Population Healthy Nuclei (%),[9],48%
same,Population Hoechst High Intensity Objects (%),[9],11%
same,Population Membrane Permeable-Phenotype (%),[9],19%
same,Population Mitochondria Different-Phenotype (%),[9],5%
same,Population Mitotic Cells (%),[9],33%
same,Population Normal (%),[9],88%
same,Population Pyknosed Nuclei (%),[9],18%
same,Population Tubulin-Different-Phenotype (%),[9],14%
same,Total Cell Count,[9],131
same,Population Apoptotic (%),[10],33%
same,Population Fragmented Nuclei (%),[10],31%
same,Population Healthy Nuclei (%),[10],65%
same,Population Hoechst High Intensity Objects (%),[10],22%
same,Population Membrane Permeable-Phenotype (%),[10],6%
same,Population Mitochondria Different-Phenotype (%),[10],0%
same,Population Mitotic Cells (%),[10],66%
same,Population Normal (%),[10],77%
same,Population Pyknosed Nuclei (%),[10],3%
same,Population Tubulin-Different-Phenotype (%),[10],23%
same,Total Cell Count,[10],127
same,Population Apoptotic (%),[11],46%
same,Population Fragmented Nuclei (%),[11],33%
same,Population Healthy Nuclei (%),[11],54%
same,Population Hoechst High Intensity Objects (%),[11],11%
same,Population Membrane Permeable-Phenotype (%),[11],26%
same,Population Mitochondria Different-Phenotype (%),[11],4%
same,Population Mitotic Cells (%),[11],53%
same,Population Normal (%),[11],88%
same,Population Pyknosed Nuclei (%),[11],11%
same,Population Tubulin-Different-Phenotype (%),[11],23%
same,Total Cell Count,[11],130
same,Population Apoptotic (%),[12],62%
same,Population Fragmented Nuclei (%),[12],26%
same,Population Healthy Nuclei (%),[12],65%
same,Population Membrane Permeable-Phenotype (%),[12],7%
same,Population Mitochondria Different-Phenotype (%),[12],1%
same,Population Mitotic Cells (%),[12],37%
same,Population Pyknosed Nuclei (%),[12],8%
same,Population Tubulin-Different-Phenotype (%),[12],22%
same,Total Cell Count,[12],109

# Reference: ChEMBL document CHEMBL4689842, “EUbOPEN Chemogenomics Library wave 1” (2021)
